ChEMBL document CHEMBL1148490, “Synthesis, characterization, and preliminary in vivo tests of new poly(ethylene glycol) conjugates of the antitumor agent 10-amino-7-ethylcamptothecin” (J Med Chem, 2004)
“And” between values parts separate entries of the source, which are not always exact repeats. Identical values can stand only once.

How the values were obtained:
[1] = Mean residence time at a dose of 4 mg/kg in Rat Plasma after iv administration; assay type: ADME, organism-based; design: dose 4 mg/kg, route intravenous
Method in brief: (§1)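 Rats given a single iv dose via the right femoral vein after full recovery from anaesthesia, then a saline flush. Free drug dissolved in DMSO/10 mM H3PO4 (10/1); sodium salt in water. Blood (200 µL) drawn from a left femoral artery cannula at 2, 5, 10, 30 min and 1, 3, 5, 7 h. Plasma diluted in H3PO4 with camptothecin internal standard.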

[2] = Maximum plasma concentration at a dose of 4 mg/kg in Rat Plasma after iv administration; assay type: ADME, organism-based; design: dose 4 mg/kg, route intravenous; method in brief: as §1
[3] = (§2) Half life at a dose of 4 mg/kg in Rat Plasma after iv administration; assay type: ADME, organism-based; design: dose 4 mg/kg, route intravenous; method in brief: as §1
Mus musculus [4] = assay: Inhibition rate of tumor growth at 100 mg/kg single iv administration against Meth A fibrosarcoma cells in BALB/c Mice; assay type: functional
Method in brief: (§3)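 Male BALB/c mice, 7 weeks old (five per group), inoculated s.c. with Meth A cells at 5 × 10^5 cells/mouse on day 0. Single i.v. injection on day 5, doses expressed as free drug equivalent; control group given saline. Tumors weighed on day 21 (mean ± SD); inhibition rate derived from tumor weight relative to control.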

Mus musculus [5] = assay: (§4) Inhibition rate of tumor growth at 25 mg/kg single iv administration against Meth A fibrosarcoma cells in BALB/c Mice; assay type: functional
Method in brief: (§5)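 Meth A cells, 5 × 10^5/mouse, inoculated subcutaneously on day 0 into 7 week old male BALB/c mice, five per group. A single intravenous injection on day 5; saline for controls. Tumours weighed on day 21. Doses in mg/kg expressed as free drug. Inhibition rate derived from tumour weight relative to the saline control group.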

Rattus norvegicus [6] = organism: Rattus norvegicus; assay: (§6) Area under curve of the compound was determined; assay type: ADME, organism-based; conditions: in vivo; method in brief: as §1
Mus musculus [7] = assay: Antitumor activity evaluated as tumor weight on day 21 of Meth A Fibrosarcoma in BALB/c mice at a dose of 100 mg/kg administered intravenously on day 5; assay type: functional; conditions: route intravenous; method in brief: as §5
Mus musculus [8] = assay: Antitumor activity evaluated as tumor weight on day 21 of Meth A Fibrosarcoma in BALB/c mice at a dose of 25 mg/kg administered intravenously on day 5; assay type: functional; conditions: route intravenous; method in brief: as §5
Mus musculus [9] = assay: Antitumor activity evaluated as tumor weight on day 21 of Meth A Fibrosarcoma in BALB/c mice at a dose of 50 mg/kg administered intravenously on day 5; assay type: functional; conditions: route intravenous; method in brief: as §5
Mus musculus [10] = assay: Inhibition rate of tumor growth at 50 mg/kg single iv administration against Meth A fibrosarcoma cells in BALB/c Mice; assay type: functional; method in brief: as §3
[11] = Tmax at a dose of 4 mg/kg in Rat Plasma after iv administration; assay type: ADME, organism-based; design: dose 4 mg/kg, route intravenous; method in brief: as §1
[12] = as §2; assay type: ADME, organism-based; design: dose 4 mg/kg, route intravenous; remark: listed apart in the source
Method in brief: (§7)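 Rats given a single i.v. dose via right femoral vein after recovery from anesthesia, then saline flush. Blood drawn from left femoral artery cannula at 2, 5, 10, 30 min and 1, 3, 5, 7 h. Plasma diluted in 0.146 M H3PO4 with CPT internal standard, then on-line SPE and C18 HPLC with fluorescence detection (ex 390/em 513 nm). LOQ 2 ng/mL. Noncompartmental analysis; AUCinf by trapezoidal rule with extrapolation; n = 1–2 rats.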

[13] = as §6; assay type: ADME; method in brief: as §7
Rattus norvegicus [14] = assay: CLtot at a dose of 4 mg/kg in Rat Plasma after iv administration; assay type: organism-based; design: dose 4 mg/kg; method in brief: as §1
Rattus norvegicus [15] = assay: Vdss at a dose of 4 mg/kg in Rat Plasma after iv administration; assay type: organism-based; design: dose 4 mg/kg; method in brief: as §1
Mus musculus [16] = assay: Ratio between mean survival days of treated group and control group at a dose of 100 mg/kg; assay type: functional
Method in brief: (§8)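 Female CDF1 mice inoculated intraperitoneally on day 0 with 1 × 10^6 P388 or P388/ADM (adriamycin-resistant, MDR-expressing) cells per mouse. Intravenous dosing on days 1, 5 and 9; doses listed are total mg/kg. Survival monitored for 40 days, reported as mean ± SD days. T/C% = (mean survival days of treated group / mean survival days of control group) × 100.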

Mus musculus [17] = assay: Evaluated for survival time of P388/ADM Leukemia implanted female CDF1 Mice at a dose of 100 mg/kg; assay type: functional; method in brief: as §8
Mus musculus [18] = assay: Evaluated for survival time of P388/ADM Leukemia implanted female CDF1 Mice at a dose of 50 mg/kg; assay type: functional; method in brief: as §8
Mus musculus [19] = assay: Evaluated for survival time of P388 Leukemia implanted female CDF1 Mice at a dose of 50 mg/kg; assay type: functional; method in brief: as §8
Mus musculus [20] = assay: Ratio between mean survival days of treated group and control group at a dose of 25 mg/kg; assay type: functional; method in brief: as §8
Mus musculus [21] = assay: Ratio between mean survival days of treated group and control group at a dose of 50 mg/kg; assay type: functional; method in brief: as §8
Mus musculus [22] = assay: as §4; assay type: functional; method in brief: as §3; remark: listed apart in the source
Mus musculus [23] = assay: Evaluated for survival time of P388 Leukemia implanted female CDF1 Mice at a dose of 100 mg/kg; assay type: functional; method in brief: as §8
Mus musculus [24] = assay: Evaluated for survival time of P388 Leukemia implanted female CDF1 Mice at a dose of 25 mg/kg; assay type: functional; method in brief: as §8
Mus musculus [25] = organism: Mus musculus; assay: Ratio between mean survival days of treated group and control group; assay type: functional; method in brief: as §8
Mus musculus [26] = assay: Evaluated for survival time of P388/ADM Leukemia implanted female CDF1 Mice at a dose of 25 mg/kg

`CCc1c2c(nc3ccc(N)cc13)-c1cc3c(c(=O)n1C2)COC(=O)[C@]3([O-])CC.[Na+]` showed an MRT inf [1] of 1.09 h, a Cmax [2] of 10500 ng/mL and a half-life [3] of 2.26 h. For the same compound, the Inhibition rate (Mus musculus [4]) was 69.3%, the Inhibition rate (Mus musculus [5]) was 62.3% and the AUC inf (Rattus norvegicus [6]) was 1.71 µg/h/mL. The Antitumor activity (Mus musculus [7]) was 0.88 g, the Antitumor activity (Mus musculus [8]) was 0.93 g and the Antitumor activity (Mus musculus [9]) was 0.88 g. The Inhibition rate (Mus musculus [10]) was 64% and the Tmax [11] was 2 min.
`CCc1c2c(nc3ccc(N)cc13)-c1cc3c(c(=O)n1C2)COC(=O)[C@]3(O)CC` [listing 1 of 2 here] gave an MRT inf [1] of 1.09 h, a Cmax [2] of 10500 ng/mL and a half-life [12] of 2.25 h. For the same compound, the AUC inf [13] was 2.08 µg/h/mL and the Tmax [11] was 2 min.
In the case of `CCc1c2c(nc3ccc(N)cc13)-c1cc3c(c(=O)n1C2)COC(=O)[C@]3(O)CC` [listing 2 of 2 here], the CL (mL.min-1.kg-1) (Rattus norvegicus [14]) is reported as 40.3 and 34.5 and the Vdss (Rattus norvegicus [15]) is reported as 2.65 L/kg and 2.37 L/kg.
`CCc1c2c(nc3ccc(OC(=O)N4CCC(N5CCCCC5)CC4)cc13)-c1cc3c(c(=O)n1C2)COC(=O)[C@]3(O)CC` [IRINOTECAN] showed a T/C (Mus musculus [16]) of 228%, a Survival time (Mus musculus [17]) of 15.7 days and a Survival time (Mus musculus [18]) of 14.7 days. For the same compound, the Inhibition rate (Mus musculus [4]) was 52.7%, the Survival time (Mus musculus [19]) was 14.5 days and the T/C (Mus musculus [20]) was 172% and 129%. For the same compound, the Antitumor activity (Mus musculus [7]) was 1.16 g, the Antitumor activity (Mus musculus [8]) was 1.24 g and the T/C (Mus musculus [21]) was 189%. The Antitumor activity (Mus musculus [9]) was 1.31 g, the Antitumor activity (Mus musculus [22]) was 49.5% and the Inhibition rate (Mus musculus [10]) was 46.6%. For the same compound, the Survival time (Mus musculus [23]) was 17.5 days.
For `COc1cccc2c1C(=O)c1c(O)c3c(c(O)c1C2=O)C[C@@](O)(C(=O)CO)C[C@@H]3O[C@H]1C[C@H](N)[C@H](O)[C@H](C)O1` [DOXORUBICIN], the Activity (Mus musculus [24]) was 20 days, the T/C (Mus musculus [25]) was 261% and 102% and the Activity (Mus musculus [26]) was 9.8 days.
